Series [1] can be described thus: Drug distribution in human HeLa cells cytoplasm assessed as increase in super oxide anion level at 2.5 x 10^-4 mol/L preincubated for 24 hrs followed by irradiation with 365 nm UVA-LED light measured at 5 mins interval for 30 mins by MitoROS stress marker based laser confocal microscopic analysis. It counts as ADME, subcellular. The note with it: 0.5 h, 250 µM. In short, it runs like this:
(§1)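 Live HeLa cells, with or without the salt, were loaded with OxiORANGE (hydroxyl radical) or MitoROS 580 (superoxide) and imaged during UV irradiation for 30 min. Blue fluorescence was taken through a DAPI filter and red through a TRITC filter. Intensities were quantified at endosomal positions, in cytoplasm and for the red probe.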

The nature of series [2]: Drug distribution in human HeLa cell cytoplasm assessed as increase in hydroxyl radical at 2.5 x 10^-4 mol/L preincubated for 24 hrs followed by irradiation with 365 nm UVA-LED light measured at 5 mins interval for 30 mins by OxiORANGE stress marker based laser confocal microscopic analysis. It counts as ADME, subcellular. The note with it: 0.5 h, 250 µM. In short, it runs like this: as §1

Series [3] deals with Enterobacteria phage phiX174. Kind of series: Induction of DNA cleavage in supercoiled phiX174 RF I DNA assessed as formation of nicked circular DNA in presence of UVA-LED irradiation with 365 nm light after 10 mins by RE-DYE based agarose gel electrophoresis method. In short, it runs like this:
(§2)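 Supercoiled ΦX174 RF I DNA in TE, with the salt in H2O, was irradiated with UVA-LED for 1, 10, 30, 60 or 180 min. A DNA-only irradiated control was included. Scavenger runs added 1.0 × 10–3 mol L–1 NaN3, KI, DMSO or t-BuOH with 60 min irradiation. Samples were resolved on 0.9% agarose in TAE (40 mmol L–1 Tris-acetate, 1 mmol L–1 EDTA, pH 8.0), and supercoiled (Form I) versus nicked circular (Form II) bands were scored.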

Series [4] concerns Enterobacteria phage phiX174. Nature of the series: Induction of DNA cleavage in supercoiled phiX174 RF I DNA assessed as cleavage of supercoiled DNA in presence of UVA-LED irradiation with 365 nm light after 60 mins by RE-DYE based agarose gel electrophoresis method relative to control. Put shortly:
as §2

Series [5] deals with Enterobacteria phage phiX174. Kind of series: Induction of DNA cleavage in supercoiled phiX174 RF I DNA assessed as DNA photo cleavage irradiated with 365 nm UVA-LED light in presence of NaN3 measured up to 60 mins by RE-DYE based agarose gel electrophoresis method. In short, it runs like this: as §2
The test system of series [6] is Enterobacteria phage phiX174. Kind of series: Induction of DNA cleavage in supercoiled phiX174 RF I DNA assessed as DNA photo cleavage irradiated with 365 nm UVA-LED light in presence of KI measured up to 60 mins by RE-DYE based agarose gel electrophoresis method. In short, it runs like this: as §2
Series [7] deals with Enterobacteria phage phiX174. Kind of series: Induction of DNA cleavage in supercoiled phiX174 RF I DNA assessed as DNA photo cleavage irradiated with 365 nm UVA-LED light in presence of DMSO measured up to 60 mins by RE-DYE based agarose gel electrophoresis method. Put shortly: as §2
The subject of series [8] is Enterobacteria phage phiX174. Kind of series: Induction of DNA cleavage in supercoiled phiX174 RF I DNA assessed as DNA photo cleavage irradiated with 365 nm UVA-LED light in presence of t-BuOH measured up to 60 mins by RE-DYE based agarose gel electrophoresis method. Put shortly: as §2
Series [9] concerns Enterobacteria phage phiX174. Nature of the series: Induction of DNA cleavage in supercoiled phiX174 RF I DNA assessed as formation of nicked circular DNA irradiated with 365 nm UVA-LED light under N2 condition measured up to 60 mins by RE-DYE based agarose gel electrophoresis method.
Series [10] concerns HeLa. Kind of series: Antiproliferative against human HeLa cells assessed as reduction in cell viability at 2.5 x 10^-4 mol/L after 24 hrs by CCK-8 assay. It counts as functional, cell-based. Put shortly: (§3)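 HeLa viability was read by CCK-8 after 1 h (acute) or 24 h (subacute) incubation with a concentration series of the salt. The top concentration was 2.5 × 10–4 mol L–1, limited by water solubility. IC50 was estimated, not determined.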
Background: Formazan colour is commonly taken as a measure of viable cells.

The subject of series [11] is HeLa. Kind of series: Antiproliferative against human HeLa cells assessed as reduction in cell viability at 0.08 x 10^-4 mol/L to 1.25 x 10^-4 mol/L after 24 hrs by CCK-8 assay. The class given is functional, cell-based. In short, it runs like this: as §3
The nature of series [12]: Drug localization in endosomes of human HeLa cells assessed as co-localization of compound with endosome at 2.5 x 10^-4 mol/L after 24 hrs in presence of endocytosis marker Alexa Fluor 594-conjugated dextran by fluorescence based inverted microscopic analysis. It counts as ADME, subcellular. To be noted: 250 µM. Put shortly:
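HeLa cells were co-incubated with the salt and an endocytosis marker at 37 °C, 5% CO2, for 24 h. Imaging used bright field, cyan fluorescence through a WU filter and red marker fluorescence through a WIY filter, and the images were merged to assess colocalization.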

Series [13] has as its system HeLa. Kind of series: Photocytotoxicity against human HeLa cells assessed as reduction in cell viability at 2.5 x 10^-4 mol/L preincubated for 24 hrs followed by irradiation with 365 nm UVA-LED light after 10 mins by CCK-8 assay. It counts as functional, cell-based. In short, it runs like this:
(§4)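 Salt-stained HeLa cells were irradiated with UVA-LED for 10, 30 or 60 min. Viability was read immediately after irradiation, or after a further 24 h at 37 °C in the dark. Irradiated cells without salt served as control.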

The subject of series [14] is HeLa. Nature of the series: Photocytotoxicity against human HeLa cells assessed as reduction in cell viability at 2.5 x 10^-4 mol/L preincubated for 24 hrs followed by irradiation with 365 nm UVA-LED light after 30 mins by CCK-8 assay. It counts as functional, cell-based. Put shortly:
as §4

The test system of series [15] is HeLa. Nature of the series: Photocytotoxicity against human HeLa cells assessed as reduction in cell viability at 2.5 x 10^-4 mol/L preincubated for 24 hrs followed by irradiation with 365 nm UVA-LED light after 60 mins by CCK-8 assay. The class given is functional, cell-based. In short, it runs like this: as §4
The subject of series [16] is HeLa. Kind of series: Photocytotoxicity against human HeLa cells assessed as reduction in cell viability at 2.5 x 10^-4 mol/L preincubated for 24 hrs followed by irradiation with 365 nm UVA-LED light for 60 mins and measured after 24 hrs by CCK-8 assay. The class given is functional, cell-based. Put shortly: as §4
In series [17] the test system is HeLa. Nature of the series: Antiproliferative activity against human HeLa cells assessed as reduction in cell viability by measuring mitochondrial damage at 2.5 x 10^-4 mol/L preincubated for 24 hrs followed by irradiation with 365 nm UVA-LED light after 30 mins by inverted microscopic analysis. It counts as functional, cell-based.
Series [18] relates to HeLa. Kind of series: Induction of mitochondrial depolarization in human HeLa cells assessed at 2.5 x 10^-4 mol/L preincubated for 24 hrs followed by irradiation with 365 nm UVA-LED for 30 mins by JC-1 staining based inverted microscopic analysis. It counts as functional, cell-based. In short, it runs like this:
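Mitochondrial membrane potential was assessed by JC-1 in HeLa cells with or without the salt after UVA-LED irradiation for 0, 30 or 60 min. FCCP served as the depolarization positive control. Imaging used WIY and WU filters plus bright field.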

For series [19], the system named is HeLa. Kind of series: Induction of mitochondrial depolarization in human HeLa cells assessed at 2.5 x 10^-4 mol/L preincubated for 24 hrs followed by irradiation with 365 nm UVA-LED for 30 mins under hypoxic conditions by JC-1 staining based inverted microscopic analysis. It counts as functional, cell-based. In short, it runs like this:
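The JC-1 mitochondrial membrane potential assay was run on salt-stained HeLa cells under UVA-LED irradiation in hypoxic conditions.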

Series [20] relates to HeLa. Kind of series: Antiproliferative against human HeLa cells assessed as reduction in cell viability after 24 hrs by CCK-8 assay. It counts as functional, cell-based. Put shortly:
as §3

Series [21] is described as follows: Drug localization in human HeLa cells mitochondria at 2.5 x 10^-4 mol/L incubated for 24 hrs by Mitotracker Red staining based inverted microscopic analysis. It counts as ADME. To be noted: 250 µM. Put shortly: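 HeLa cells were stained with the salt and a mitochondrial marker, either without UVA-LED or with marker incubation after 30 min of UVA-LED irradiation. Overlap of cyan and red fluorescence was assessed.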

Series [22] is described as follows: Drug distribution in human HeLa cells cytoplasm assessed as decrease in dot shaped cyan signals at 2.5 x 10^-4 mol/L after 24 hrs in presence of endocytosis marker Alexa Fluor 594-conjugated dextran followed by irradiation with 365 nm UVA-LED for 10 to 30 mins by fluorescence based inverted microscopic analysis. The note with it: 250 µM.

This note sets out measurements from ChEMBL document CHEMBL4396927, “Fluorescent Imidazo[1,5-a]pyridinium Salt for a Potential Cancer Therapy Agent” (ACS Med Chem Lett, 2019).

Activity calls are given as the source filed them. No cut-off for these calls is given here.

Consider `C[n+]1c(-c2ccccc2)c2ccccn2c1-c1n2ccccc2c(-c2ccccc2)[n+]1C.[I-].[I-]`, for which the Drug uptake result in series [1] was “Active”; in [2], “Active”; in series [12], “Active”; in series [21], “Not Active”; in series [22], “Active”. In addition, the result in series [3], in [5], in series [6], in series [7], in [8] and in series [9] was Active. Also, the result in series [10], in [14], in [15], in series [16], in [17] and in series [18] was Active. In addition, the Activity in [4] is 100%. Also, the result in series [11], in series [13] and in series [19] was inactive. In addition, the IC50 entry in series [20] is recorded as “Nd(Insoluble)”.
